Data from ChEMBL document CHEMBL2311448, “Enantioselective synthesis of derivatives and structure-activity relationship study in the development of NA255 as a novel host-targeting anti-HCV agent” (Bioorg Med Chem Lett, 2013).

Assays:
[1] = Cytotoxicity against human Hepatoma cells; assay type: cell-based
[2] = Mean residence time in Sprague-Dawley rat liver at 10 mg/kg, sc; assay type: ADME, organism-based; set-up: dose 10 mg/kg, route subcutaneous
Summary of the method: (§1)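 Male Sprague–Dawley rats got a single subcutaneous dose of 10 mg/kg (n = 2) in 10% PEG300–10% HPCD in water. Plasma and liver concentrations were measured over time after dosing. Footnotes mark concentrations taken at 0.5 h and at 2 h postdosing. One compound was given as its tri-sodium salt.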

[3] = Cmax in Sprague-Dawley rat plasma at 10 mg/kg, sc at 0.5 hrs; assay type: ADME, organism-based; set-up: dose 10 mg/kg, route subcutaneous; summary of the method: as §1
[4] = Half life in Sprague-Dawley rat liver at 10 mg/kg, sc; assay type: ADME, organism-based; set-up: dose 10 mg/kg, route subcutaneous; summary of the method: as §1
[5] = AUC in Sprague-Dawley rat plasma at 10 mg/kg, sc; assay type: ADME, organism-based; set-up: dose 10 mg/kg, route subcutaneous; summary of the method: as §1
[6] = AUC in Sprague-Dawley rat liver at 10 mg/kg, sc; assay type: ADME, organism-based; set-up: dose 10 mg/kg, route subcutaneous; summary of the method: as §1
[7] = Mean residence time in Sprague-Dawley rat plasma at 10 mg/kg, sc; assay type: ADME, organism-based; set-up: dose 10 mg/kg, route subcutaneous; summary of the method: as §1
[8] = Cmax in Sprague-Dawley rat liver at 10 mg/kg, sc at 2 hrs; assay type: ADME, organism-based; set-up: dose 10 mg/kg, route subcutaneous; summary of the method: as §1
[9] = Half life in Sprague-Dawley rat plasma at 10 mg/kg, sc; assay type: ADME, organism-based; set-up: dose 10 mg/kg, route subcutaneous; summary of the method: as §1
Hepatitis C virus = assay: Antiviral activity against HCV infected in human hepatoma cells assessed as inhibition of viral replication; assay type: functional, organism-based, Hepacivirus hominis

CCCCCCCC(=O)CCCCCC/C=C/[C@H](C(=O)N[C@@H](Cc1ccc(OCC=C(C)C)cc1)C(=O)O)[C@@](O)(CC(=O)O)C(=O)O
CC50 [1]: > 5000 nM

CCCCCCCC(=O)CCCCCC/C=C/[C@H](C(=O)N[C@@H](Cc1ccc(-c2cccc(OC)c2)cc1)C(=O)[O-])[C@@](O)(CC(=O)[O-])C(=O)[O-].[Na+].[Na+].[Na+]
MRT [2]: 16.1 h | Cmax [3]: 351 ng/mL | half-life [4]: 21.3 h | AUC [5]: 2590 ng·h/mL | AUC [6]: 82900 ng·h/mL | MRT [7]: 12.9 h | Cmax [8]: 5920 ng/mL | half-life [9]: 14.8 h

CC#CCOc1ccc(C[C@H](NC(=O)[C@@H](/C=C/CCCCCCC(=O)CCCCCCC)[C@@](O)(CC(=O)[O-])C(=O)[O-])C(=O)[O-])cc1.[Na+].[Na+].[Na+]
MRT [2]: 7.3 h | Cmax [3]: 604 ng/mL | half-life [4]: 4.75 h | AUC [5]: 3050 ng·h/mL | AUC [6]: 49600 ng·h/mL | MRT [7]: 5.48 h | Cmax [8]: 7100 ng/mL | half-life [9]: 3.99 h

CCCCCCCC(=O)CCCCCC/C=C/[C@H](C(=O)N[C@@H](Cc1ccc(OCc2ccccc2)cc1)C(=O)[O-])[C@@](O)(CC(=O)[O-])C(=O)[O-].[Na+].[Na+].[Na+]
MRT [2]: 17 h | Cmax [3]: 209 ng/mL | half-life [4]: 27.3 h | AUC [5]: 2690 ng·h/mL | AUC [6]: 100000 ng·h/mL | MRT [7]: 13.6 h | Cmax [8]: 6590 ng/mL | half-life [9]: 9.81 h

CCCCCCCC(=O)CCCCCC/C=C/[C@H](C(=O)N[C@@H](CC1CCCCC1)C(=O)O)[C@@](O)(CC(=O)O)C(=O)O
IC50 (Hepatitis C virus): > 5000 nM | CC50 [1]: > 5000 nM

CCCCCCCC(=O)CCCCCC/C=C/[C@H](C(=O)N[C@@H](Cc1cccc2ccccc12)C(=O)O)[C@@](O)(CC(=O)O)C(=O)O
IC50 (Hepatitis C virus): > 1000 nM | CC50 [1]: > 1000 nM

CCCCCCCC(=O)CCCCCC/C=C/[C@H](C(=O)N[C@@H](Cc1ccc2ccccc2c1)C(=O)O)[C@@](O)(CC(=O)O)C(=O)O
IC50 (Hepatitis C virus): 14 nM | CC50 [1]: > 5000 nM

CCCCCCCC(=O)CCCCCC/C=C/[C@H](C(=O)N[C@@H](Cc1ccc(OC)cc1)C(=O)O)[C@@](O)(CC(=O)O)C(=O)O
IC50 (Hepatitis C virus): 6.4 nM | CC50 [1]: > 5000 nM

CCCCCCCC(=O)CCCCCC/C=C/[C@H](C(=O)N[C@@H](Cc1ccc(OCCC)cc1)C(=O)O)[C@@](O)(CC(=O)O)C(=O)O
IC50 (Hepatitis C virus): 2.6 nM | CC50 [1]: > 5000 nM

CCCCCCCC(=O)CCCCCC/C=C/[C@H](C(=O)N[C@@H](Cc1ccc(OCCCC)cc1)C(=O)O)[C@@](O)(CC(=O)O)C(=O)O
IC50 (Hepatitis C virus): 1.2 nM | CC50 [1]: > 5000 nM

CC#CCOc1ccc(C[C@H](NC(=O)[C@@H](/C=C/CCCCCCC(=O)CCCCCCC)[C@@](O)(CC(=O)O)C(=O)O)C(=O)O)cc1
IC50 (Hepatitis C virus): 1.2 nM | CC50 [1]: > 5000 nM

CCCCCCCC(=O)CCCCCC/C=C/[C@H](C(=O)N[C@@H](Cc1ccc(OCCCN)cc1)C(=O)O)[C@@](O)(CC(=O)O)C(=O)O
IC50 (Hepatitis C virus): 38 nM | CC50 [1]: > 1000 nM

CCCCCCCC(=O)CCCCCC/C=C/[C@H](C(=O)N[C@@H](Cc1ccc(Oc2ccccc2)cc1)C(=O)O)[C@@](O)(CC(=O)O)C(=O)O
IC50 (Hepatitis C virus): 1.9 nM | CC50 [1]: > 5000 nM

CCCCCCCC(=O)CCCCCC/C=C/[C@H](C(=O)N[C@@H](Cc1ccc(OCc2ccccc2)cc1)C(=O)O)[C@@](O)(CC(=O)O)C(=O)O
IC50 (Hepatitis C virus): 0.32 nM | CC50 [1]: > 5000 nM

CCCCCCCC(=O)CCCCCC/C=C/[C@H](C(=O)N[C@@H](Cc1ccc(-c2ccccc2)cc1)C(=O)O)[C@@](O)(CC(=O)O)C(=O)O
IC50 (Hepatitis C virus): 1.6 nM | CC50 [1]: > 5000 nM

CCCCCCCC(=O)CCCCCC/C=C/[C@H](C(=O)N[C@@H](Cc1ccc(-c2cccc(OC)c2)cc1)C(=O)O)[C@@](O)(CC(=O)O)C(=O)O
IC50 (Hepatitis C virus): 2.6 nM | CC50 [1]: > 1000 nM

CCCCCCCC(=O)CCCCCC/C=C/[C@H](C(=O)N[C@@H](Cc1ccc(-c2cccnc2)cc1)C(=O)O)[C@@](O)(CC(=O)O)C(=O)O
IC50 (Hepatitis C virus): 10 nM | CC50 [1]: > 1000 nM

CCCCCCC(=O)CCCCCC/C=C/[C@H](C(=O)N[C@@H](Cc1ccc(OCCC(C)C)cc1)C(=O)O)[C@@](O)(CC(=O)O)C(=O)O
IC50 (Hepatitis C virus): 19 nM | CC50 [1]: > 1000 nM

CCCC(=O)CCCCCC/C=C/[C@H](C(=O)N[C@@H](Cc1ccc(OCCC(C)C)cc1)C(=O)O)[C@@](O)(CC(=O)O)C(=O)O
IC50 (Hepatitis C virus): 800 nM | CC50 [1]: > 5000 nM

CCCCCCCCCC(=O)CCCC/C=C/[C@H](C(=O)N[C@@H](Cc1ccc(OCCC(C)C)cc1)C(=O)O)[C@@](O)(CC(=O)O)C(=O)O
IC50 (Hepatitis C virus): 5.1 nM | CC50 [1]: > 1000 nM

CCCCCC(=O)CCCCCCCC/C=C/[C@H](C(=O)N[C@@H](Cc1ccc(OCCC(C)C)cc1)C(=O)O)[C@@](O)(CC(=O)O)C(=O)O
IC50 (Hepatitis C virus): 1.4 nM | CC50 [1]: > 1000 nM

C=CCCCCCC(=O)CCCCCC/C=C/[C@H](C(=O)N[C@@H](Cc1ccc(OCCC(C)C)cc1)C(=O)O)[C@@](O)(CC(=O)O)C(=O)O
IC50 (Hepatitis C virus): 6.1 nM | CC50 [1]: > 1000 nM

CC(C)CCCCC(=O)CCCCCC/C=C/[C@H](C(=O)N[C@@H](Cc1ccc(OCCC(C)C)cc1)C(=O)O)[C@@](O)(CC(=O)O)C(=O)O
IC50 (Hepatitis C virus): 5.7 nM | CC50 [1]: > 1000 nM

CC(C)CCOc1ccc(C[C@H](NC(=O)[C@@H](/C=C/CCCCCCC(=O)Cc2ccccn2)[C@@](O)(CC(=O)O)C(=O)O)C(=O)O)cc1
IC50 (Hepatitis C virus): > 1000 nM | CC50 [1]: > 1000 nM

CC(C)CCOc1ccc(C[C@H](NC(=O)[C@@H](/C=C/CCCCCCC(=O)CCc2ccccc2)[C@@](O)(CC(=O)O)C(=O)O)C(=O)O)cc1
IC50 (Hepatitis C virus): 290 nM | CC50 [1]: > 1000 nM

CC(C)CCOc1ccc(C[C@H](NC(=O)[C@@H](/C=C/CCCCCCC(=O)CCC2CCCCC2)[C@@](O)(CC(=O)O)C(=O)O)C(=O)O)cc1
IC50 (Hepatitis C virus): 32 nM | CC50 [1]: > 1000 nM

CCCCCCCC(=O)CCCCCC/C=C/[C@H](C(=O)N[C@H](Cc1ccc(OCCC(C)C)cc1)C(=O)O)[C@@](O)(CC(=O)O)C(=O)O
IC50 (Hepatitis C virus): > 5000 nM | CC50 [1]: > 5000 nM

CCCCCCCC(=O)CCCCCC/C=C/[C@H](C(=O)NCCc1ccc(OCCC(C)C)cc1)[C@@](O)(CC(=O)O)C(=O)O
IC50 (Hepatitis C virus): 1000 nM | CC50 [1]: > 5000 nM

CCCCCCCC(=O)CCCCCC/C=C/[C@H](C(=O)N[C@@H](Cc1ccc(OCCCC(C)C)cc1)C(=O)O)[C@@](O)(CC(=O)O)C(=O)O
IC50 (Hepatitis C virus): 12 nM | CC50 [1]: > 1000 nM

CCCCCCCC(=O)CCCCCC/C=C/[C@H](C(=O)N[C@@H](Cc1ccccc1)C(=O)O)[C@@](O)(CC(=O)O)C(=O)O
IC50 (Hepatitis C virus): 17 nM | CC50 [1]: 13900 nM

CCCCCCCC(=O)CCCCCC/C=C/[C@H](C(=O)N[C@@H](Cc1cccs1)C(=O)O)[C@@](O)(CC(=O)O)C(=O)O
IC50 (Hepatitis C virus): 490 nM | CC50 [1]: > 1000 nM

CCCCCCCC(=O)CCCCCC/C=C/[C@H](C(=O)N[C@@H](Cc1ccc(OCCC(C)C)cc1)C(=O)O)[C@@](O)(CC(=O)O)C(=O)O
IC50 (Hepatitis C virus): 1.4 nM | CC50 [1]: > 5000 nM

CCCCCCCC(=O)CCCCCCCC[C@H](C(=O)N[C@@H](Cc1ccc(OCCC(C)C)cc1)C(=O)O)[C@@](O)(CC(=O)O)C(=O)O
IC50 (Hepatitis C virus): 150 nM | CC50 [1]: > 5000 nM

CCCCCCCCCCCCCC/C=C/[C@H](C(=O)NC(Cc1ccc(OCC=C(C)C)cc1)C(=O)O)[C@@](O)(CC(=O)O)C(=O)O (some centres undefined)
IC50 (Hepatitis C virus): 155 nM | CC50 [1]: > 50000 nM

CCCCCCCCC(=O)CCCCCC/C=C/[C@H](C(=O)N[C@@H](Cc1ccc(OCCC(C)C)cc1)C(=O)O)[C@@](O)(CC(=O)O)C(=O)O
IC50 (Hepatitis C virus): 6.9 nM | CC50 [1]: > 50000 nM

CCCCCCCC(O)CCCCCC/C=C/[C@H](C(=O)N[C@@H](Cc1ccc(OCCC(C)C)cc1)C(=O)O)[C@@](O)(CC(=O)O)C(=O)O (mixture of isomers)
IC50 (Hepatitis C virus): 25 nM | CC50 [1]: > 1000 nM
